Results on 17 substances are retold here after paper PMC9294072 (ACS chemical biology, 2022).

Where no end group is shown, it is not given here. [ ]: non-standard residue; d: D form. Arg(Me2a) = CN(C)C(=N)NCCC[C@H](N)C(=O)O; Arg(Me2s) = CN=C(NC)NCCC[C@H](N)C(=O)O; pS = N[C@@H](COP(=O)(O)O)C(=O)O

For one experiment, the target named is T1, hNatD (Homo sapiens, UniProt Q86UY6). Put plainly: Continuous fluorescence-based acetylation assay. The class given is biochemical. Particulars: G4V relative to G4D. An outline of the steps:
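hNatD activity monitored continuously by fluorescence at 25 °C. All components except peptide were preincubated for 10 min, then the reaction was started with varying peptide concentrations. For AcCoA characterization, the peptide substrate was fixed at 50 μM. Readings were taken at 400–415 nm and 460–485 nm. Signal was converted to CoA via a standard curve, and initial velocities were fit to Michaelis-Menten or substrate-inhibition models. Run at least in duplicate.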
For “G4V: oncohistone H4/H2A pentapeptide with G4V mutation (SGRVK-NH2)”, the “fold higher kcat/Km for G4V than G4D” value is listed as 7 fold.

The experiment is the same for the next values; noted with them: H2A peptide vs H4 peptide of the same length.
As for “H2A-12: C-terminal truncated H2A synthetic peptide, 12 residues (SGRGKQGGKARA-NH2; UniProt P0C0S8 2-13, looked up, fragment)”, the “fold reduction in kcat/Km compared to corresponding H4 peptides” value is listed as “about 4 fold”.

Staying with this experiment, now noted: SMARCD2-derived pentapeptide vs H4-5 (also H2A-5).
SGRGA: the “fold difference in kcat and kcat/Km compared to H4-5” value is given as “less than 2 fold”.

Staying with this experiment, now noted: fluorescence assay; compared to H4-5.
Consider “H4K5ac: H4 pentapeptide with Lys5 acetylation (SGRGK(Ac)-NH2)”, for which the “kinetic parameters relative to unmodified H4-5 (in words)” value was “comparable kinetic parameters”.

The experiment is the same for the next values; noted with them: normalized to wild-type H4-5; fluorescence assay.
On to “G2E: oncohistone H4/H2A pentapeptide with G2E mutation (SERGK-NH2)”, for which the “fold decrease in kcat compared to H4-5” value is reported as 3 fold.

In the case of “G4D: oncohistone H4/H2A pentapeptide with G4D mutation (SGRDK-NH2)”, the “fold decrease in kcat compared to H4-5” value is “less than 2 fold”.

Regarding “G4S: oncohistone H4/H2A pentapeptide with G4S mutation (SGRSK-NH2)”, the “fold decrease in kcat compared to H4-5” value is 7 fold and the “fold reduction in kcat/Km compared to H4-5” value (shortened to “fold reduction … to H4-5”) is reported as 17 fold.

Take “G4V: oncohistone H4/H2A pentapeptide with G4V mutation (SGRVK-NH2)”: the “fold decrease in kcat compared to H4-5” value was “less than 2 fold”.

In the case of “H4R3me1: H4 pentapeptide with Arg3 monomethylation (SG[Rme1]GK-NH2; UniProt P62805 2-6, looked up, fragment)”, the “fold reduction … to H4-5” value is 3.6 fold.

“H4R3me2a: H4 pentapeptide with Arg3 asymmetric dimethylation (SG[Arg(Me2a)]GK-NH2; UniProt P62805 2-6, looked up, fragment)”: the “fold reduction … to H4-5” value came to 8 fold.

For the substance “H4R3me2s: H4 pentapeptide with Arg3 symmetric dimethylation (SG[Arg(Me2s)]GK-NH2)”, the “fold reduction … to H4-5” value is 17 fold.

For the substance “H4pS1: H4 pentapeptide with Ser1 phosphorylation ([pS]GRGK-NH2)”, the “fold decrease in kcat compared to H4-5” value is given as 2.3 fold and the “fold reduction … to H4-5” value was “over 100 fold”.

For “R3H: oncohistone H4/H2A pentapeptide with R3H mutation (SGHGK-NH2)”, the “fold decrease in kcat compared to H4-5” value turned out to be 1.5 fold and the “fold reduction … to H4-5” value turned out to be 6.5 fold.

As to “R3Q: oncohistone H4/H2A pentapeptide with R3Q mutation (SGQGK-NH2)”, the “fold decrease in kcat compared to H4-5” value was 3 fold and the “fold reduction … to H4-5” value came to 200 fold.

“S1L: oncohistone H4/H2A pentapeptide with S1L mutation (LGRGK-NH2)”: the “fold decrease in kcat compared to H4-5” value stood at 5 fold.

The target in the next experiment is T1, hNatD. Put plainly: MALDI-MS acetylation assay. The following applies: relative to wild-type H4-5. It counts as biochemical. An outline of the steps: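 Human NatD 50 nM with 50 µM AcCoA in 25 mM HEPES, 150 mM NaCl, pH 7.5, 25 °C. Reaction started by adding peptide in 2-fold dilutions. Cysteine peptides were pre-reduced with DTT and diluted in buffer containing 10 mM DTT. Timed aliquots were quenched 1:1 in 0.1% TFA and spotted with CHCA for MALDI-MS of acetylated product. Initial slopes were fitted to Michaelis-Menten or substrate-inhibition models, in duplicate.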
Consider CGRGK [S1C], for which the “fold reduction … to H4-5” value was ~ 100 fold.

In the case of “S1F: oncohistone H4/H2A pentapeptide with S1F mutation (FGRGK-NH2)”, the “fold reduction … to H4-5” value is “over 1,000 fold”.

As for SGCGK [R3C], the “fold reduction … to H4-5” value amounted to 17 fold.
